From ChEMBL document CHEMBL1123312, “In the search for new anticancer drugs. 17. Linear and cyclic polyether analogues of N,N:N',N':N'',N''-tri-1,2-ethanediylphosphoric triamide and N,N:N',N':N'',N''-tri-1,2-ethanediylphosphorothioic triamide” (J Med Chem, 1986)
Values joined by “and” are separate entries in the source; they are usually repeats but may differ in a detail not shown here. Equal entries are not always repeated.

Assays:
[1] = tested on: Mus musculus; assay: Anticancer activity against P388 leukemia in CD2F1 male mice by 60 mg/kg/day.; assay type: functional
Procedure, shortened: (§1)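 CD2F1 male mice, 19–22 g, in groups of six, inoculated ip with 10⁶ P388 cells on day 0. Dosed ip once daily for 9 days from day 1, in saline, or for linear polyethers in aqueous 2% Tween 80. Deaths and survivors were recorded to 30 days, some to 60. T/C is mean survival, treated vs tumour-bearing control. %ILS = [(T−C)/C]×100. Average day-5 weight change was taken as toxicity.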

[2] = tested on: Mus musculus; assay: Compound was evaluated for the anticancer activity against P388 leukemia in CD2F1 male mice at a dose of 20 mg/kg/after 30 days; 0/6; assay type: functional
[3] = tested on: Mus musculus; assay: Anticancer activity against P388 leukemia in CD2F1 male mice expressed as Average % weight change on day 5 as a measure of toxicity was reported at a dose of 20 mg/kg/day.; assay type: functional; procedure, shortened: as §1
[4] = partition coefficient with the use of 1-octanol / water solvent system; assay type: physicochemical
Procedure, shortened: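 4 mL of 10 mM aqueous compound was stirred vigorously with 2 mL 1-octanol for 5 min at 25 °C. The aqueous layer was analysed by ³¹P NMR, and signal intensity (peak height × width at half-height) gave concentrations in each phase. P = [octanol]/[water].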

[5] = tested on: Mus musculus; assay: Percentage increase in life span when the compound was administered intraperitoneally at dose of 20 mg/Kg in P388 leukemia in CDF1 mice was determined; assay type: functional; settings: P388, ip; procedure, shortened: as §1
[6] = tested on: Mus musculus; assay: Compound was evaluated for the anticancer activity against P388 leukemia in CD2F1 male mice at a dose of 60 mg/kg/after 30 days; 0/6; assay type: functional; procedure, shortened: as §1
[7] = tested on: Mus musculus; assay: Anticancer activity against P388 leukemia in CD2F1 male mice expressed as Average % weight change on day 5 as a measure of toxicity was reported at a dose of 60 mg/kg/day.; assay type: functional; procedure, shortened: as §1
[8] = tested on: Mus musculus; assay: Percentage increase in life span when the compound was administered intraperitoneally at dose of 60 mg/Kg in P388 leukemia in CDF1 mice was determined; assay type: functional; settings: P388, ip; procedure, shortened: as §1

| Structure (SMILES) | T/C [1] | Survivors [2] | Weight change [3] | Partition coefficient [4] | ILS at 20 mg/kg [5] | Survivors [6] | Weight change [7] | ILS at 60 mg/kg [8] |
| --- | --- | --- | --- | --- | --- | --- | --- | --- |
| CCOCCOCCOP(=O)(N1CC1(C)C)N1CC1(C)C (stereo unspecified) | 188% and 88% | 0 | 1.5% | 1.65 | 28% | 0 | 5.5% | 88% |
| CCOCCOCCOP(=O)(N1CC1)N1CC1 | 231% and 131% | 0 | 2.8% | 1.25 | 40% | 0 | 4.5% | 131% |
| CCOCCOCCOP(=S)(N1CC1)N1CC1 | 177% and 77% | 0 | 2.6% | 2.4 | 24% | 0 | 1.4% | 77% |
| CCOCCOCCOP(=S)(N1CC1(C)C)N1CC1(C)C (stereo unspecified) |  | 0 | 1.6% | 2.95 | 19% | 0 | 1.4% | 42% |
| O=P(N1CCOCCOCCOCCOCCOCC1)(N1CC1)N1CC1 | 188% and 88% | 0 | 7.6% | 0.044 | 47% | 0 | 0.5% | 88% |
| S=P(N1CCOCCOCCOCCOCCOCC1)(N1CC1)N1CC1 |  | 0 | 10.6% | 5.6 | 2% | 0 | 12.3% | 20% |
